# Source: ChEMBL document CHEMBL1151437, “Activity of a potent hepatitis C virus polymerase inhibitor in the chimpanzee model” (Antimicrob Agents Chemother, 2007)
# Columns and labels:
# Hepatitis C virus [1] = test: Drug resistance, ratio of EC50 for HCV 1a H77 with NS5B polymerase G554D mutation to EC50 for wild type HCV 1a H77 infected in chimpanzee measured on day 16; format: functional, Hepacivirus hominis, genotype 1a H77
# Hepatitis C virus [2] = test: Drug resistance, ratio of EC50 for HCV 1a H77 with NS5B polymerase Y448C mutation to EC50 for wild type HCV 1a H77 infected in chimpanzee measured on day 28; format: functional, Hepacivirus hominis, genotype 1a H77
# [3] = Tmax in rat at 5 mg/kg, po; format: ADME, organism-based; parameters: dose 5 mg/kg, route oral; conditions: in vivo
# In short: (§1)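 Rats, dogs and monkeys received one oral 5 mg/kg dose in polyethylene glycol 400. Serum was sampled at 0.3, 0.5, 1, 2, 4, 6, 9, 12 and 24 h. Plasma drug was extracted by acetonitrile protein precipitation with internal standard and quantified by LC-MS against spiked standards (peak-area ratio, linear regression). Limit of quantitation was about 20 ng/ml.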
# [4] = Cmax in HCV 1b strain N infected chimpanzee at 30 mg/kg, po BID for 14 days measured after 2 hrs of postdose; format: ADME, organism-based, Pan troglodytes; parameters: dose 30 mg/kg, route oral; conditions: in vivo
# Hepatitis C virus [5] = test: Antiviral activity against HCV 1b strain N with NS5B polymerase C316Y mutation infected in chimpanzee measured on day 11; format: functional, organism-based, Hepacivirus hominis; conditions: genotype 1b strain N, 264 h
# Hepatitis C virus [6] = test: Antiviral activity against HCV 1b strain N with NS5B polymerase C316Y mutation infected in chimpanzee measured on day 5; format: functional, organism-based, Hepacivirus hominis; conditions: genotype 1b strain N, 120 h
# [7] = Cmax in dog at 5 mg/kg, po; format: ADME, organism-based, Canis lupus familiaris; parameters: dose 5 mg/kg, route oral; conditions: in vivo; in short: as §1
# Hepatitis C virus [8] = test: Antiviral activity against HCV 1a H77 after 4 days by RT-PCR; format: functional, organism-based, Hepacivirus hominis; conditions: genotype 1a H77, 96 h
# In short: (§2)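 Subgenomic replicon cells (genotype 1b strain N, or chimeric 1a H77/1b Con1) grown in DMEM with 10% FBS and 400 µg/ml G418. Next day, the medium was switched to 5% FBS with inhibitor in half-log dilutions. After 4 days, total RNA was extracted and replicon RNA copies were counted by TaqMan real-time RT-PCR. Potency came from the fall in copy number.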
# Hepatitis C virus [9] = test: Antiviral activity against HCV 1a H77 after 4 days by RT-PCR in presence of 40% human serum; format: functional, organism-based, Hepacivirus hominis; conditions: genotype 1a H77, 96 h
# In short: (§3)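 They were exposed for 4 days to half-log inhibitor dilutions in medium with 5% FBS plus 40% human serum, to assess protein binding. Replicon RNA copy number was then measured by TaqMan real-time RT-PCR on extracted total RNA.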
# Hepatitis C virus [10] = test: Drug resistance, ratio of EC50 for HCV 1b strain N with NS5B polymerase C316Y mutation to EC50 for wild type HCV 1b strain N infected in chimpanzee measured on day 2; format: functional, Hepacivirus hominis, genotype 1b strain N
# [11] = Oral bioavailability in monkey at 5 mg/kg; format: ADME, organism-based, Macaca mulatta; conditions: rhesus monkey, in vivo
# Hepatitis C virus [12] = test: Drug resistance, ratio of EC50 for HCV 1b strain N with NS5B polymerase C316Y mutation to EC50 for wild type HCV 1b strain N infected in chimpanzee measured on day 11; format: functional, Hepacivirus hominis, genotype 1b strain N
# [13] = AUC in dog at 5 mg/kg, po; format: ADME, organism-based, Canis lupus familiaris; parameters: dose 5 mg/kg, route oral; conditions: plasma; in short: as §1
# Hepatitis C virus [14] = test: Inhibition of HCV 1b strain N NS5B polymerase by [3H]UTP incorporation assay; parameters: species or system Hepatitis C virus subtype 1b
# [15] = Cmax in rat at 5 mg/kg, po; format: ADME, organism-based; parameters: dose 5 mg/kg, route oral; conditions: in vivo; in short: as §1
# [16] = Oral bioavailability in dog at 5 mg/kg; format: ADME, organism-based, Canis lupus familiaris; conditions: in vivo
# Hepatitis C virus [17] = test: Antiviral activity against HCV 1b strain N with NS5B polymerase C316Y mutation infected in chimpanzee measured on day 28; format: functional, organism-based, Hepacivirus hominis; conditions: genotype 1b strain N, 672 h
# Hepatitis C virus [18] = test: Antiviral activity against HCV 1a H77 infected in chimpanzee assessed as reduction in viral load at 30 mg/kg, po BID for 14 days measured on day 2 postdosing; format: functional, Hepacivirus hominis, genotype 1a H77
# In short: (§4)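 One chimpanzee infected with genotype 1a and one with genotype 1b were dosed orally with 30 mg/kg BID for 14 days. Serum viral load was measured by TaqMan quantitative RT-PCR. A pretreatment serum sample (day 0) served as the baseline.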
# [19] = AUC in rat at 5 mg/kg, po; format: ADME, organism-based; parameters: dose 5 mg/kg, route oral; conditions: plasma; in short: as §1
# Hepatitis C virus [20] = test: Antiviral activity against HCV 1a H77 with NS5B polymerase G554D mutation infected in chimpanzee measured on day 5; format: functional, organism-based, Hepacivirus hominis; conditions: genotype 1a H77, 120 h
# Hepatitis C virus [21] = test: Antiviral activity against HCV 1b strain N infected in chimpanzee assessed as reduction in viral load at 30 mg/kg, po BID for 14 days measured on day 2 postdosing; format: functional, Hepacivirus hominis, genotype 1b strain N; in short: as §4
# Hepatitis C virus [22] = test: Antiviral activity against HCV 1b strain N after 4 days by RT-PCR; format: functional, organism-based, Hepacivirus hominis; conditions: genotype 1b strain N, 96 h; in short: as §2
# [23] = Oral bioavailability in rat at 5 mg/kg; format: ADME, organism-based; conditions: in vivo
# Hepatitis C virus [24] = test: Drug resistance, ratio of EC50 for HCV 1b strain N with NS5B polymerase C316Y mutation to EC50 for wild type HCV 1b strain N infected in chimpanzee measured on day 28; format: functional, Hepacivirus hominis, genotype 1b strain N
# Hepatitis C virus [25] = test: Drug resistance, ratio of EC50 for HCV 1a H77 with NS5B polymerase G554D mutation to EC50 for wild type HCV 1a H77 infected in chimpanzee measured on day 2; format: functional, Hepacivirus hominis, genotype 1a H77
# Hepatitis C virus [26] = test: Antiviral activity against HCV 1a H77 with NS5B polymerase Y448C mutation infected in chimpanzee measured on day 28; format: functional, organism-based, Hepacivirus hominis; conditions: genotype 1a H77, 672 h
# [27] = Cmax in monkey at 5 mg/kg, po; format: ADME, organism-based, Macaca mulatta; parameters: dose 5 mg/kg, route oral; conditions: rhesus monkey, in vivo; in short: as §1
# Hepatitis C virus [28] = test: Drug resistance, ratio of EC50 for HCV 1b strain N with NS5B polymerase C316Y mutation to EC50 for wild type HCV 1b strain N infected in chimpanzee measured on day 5; format: functional, Hepacivirus hominis, genotype 1b strain N
# [29] = Half life in monkey at 5 mg/kg, po; format: ADME, organism-based, Macaca mulatta; parameters: dose 5 mg/kg, route oral; conditions: rhesus monkey, in vivo; in short: as §1
# Hepatitis C virus [30] = test: Antiviral activity against HCV 1b strain N after 4 days by RT-PCR in presence of 40% human serum; format: functional, organism-based, Hepacivirus hominis; conditions: genotype 1b strain N, 96 h; in short: as §3
# [31] = Half life in dog at 5 mg/kg, po; format: ADME, organism-based, Canis lupus familiaris; parameters: dose 5 mg/kg, route oral; conditions: in vivo; in short: as §1
# [32] = Half life in rat at 5 mg/kg, po; format: ADME, organism-based; parameters: dose 5 mg/kg, route oral; conditions: in vivo; in short: as §1
# Hepatitis C virus [33] = test: Antiviral activity against HCV 1a H77 with NS5B polymerase G554D mutation infected in chimpanzee measured on day 2; format: functional, organism-based, Hepacivirus hominis; conditions: genotype 1a H77, 48 h
# [34] = Tmax in monkey at 5 mg/kg, po; format: ADME, organism-based, Macaca mulatta; parameters: dose 5 mg/kg, route oral; conditions: rhesus monkey, in vivo; in short: as §1
# Hepatitis C virus [35] = test: Antiviral activity against HCV 1a H77 with NS5B polymerase G554D mutation infected in chimpanzee measured on day 16; format: functional, organism-based, Hepacivirus hominis; conditions: genotype 1a H77, 384 h
# Hepatitis C virus [36] = test: Ratio of EC50 for HCV 1a H77 in presence of 40% human serum to EC50 for HCV 1a H77 in absence of human serum; format: functional, Hepacivirus hominis, genotype 1a H77
# In short: (§5)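 Cells carrying the subgenomic replicon (genotype 1b strain N, or chimeric 1a H77/1b Con1) were maintained in DMEM with 10% FBS and 400 µg/ml G418. The next day they were given medium with 5% FBS and half-log inhibitor dilutions, with or without 40% human serum, for 4 days. Replicon RNA copy number was measured by TaqMan RT-PCR.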
# Hepatitis C virus [37] = test: Antiviral activity against wild type HCV 1b strain N infected in chimpanzee; format: functional, organism-based, Hepacivirus hominis; conditions: genotype 1b strain N
# Hepatitis C virus [38] = test: Drug resistance, ratio of EC50 for HCV 1a H77 with NS5B polymerase G554D mutation to EC50 for wild type HCV 1a H77 infected in chimpanzee measured on day 5; format: functional, Hepacivirus hominis, genotype 1a H77
# [39] = Inhibition of HCV 1a H77 NS5B polymerase by [3H]UTP incorporation assay; parameters: species or system Hepatitis C virus (isolate H77)
# Hepatitis C virus [40] = test: Ratio of EC50 for HCV 1b strain N in presence of 40% human serum to EC50 for HCV 1b strain N in absence of human serum; format: functional, Hepacivirus hominis, genotype 1b strain N; in short: as §5
# [41] = AUC in monkey at 5 mg/kg, po; format: ADME, organism-based, Macaca mulatta; parameters: dose 5 mg/kg, route oral; conditions: rhesus monkey, plasma; in short: as §1
# [42] = Cmax in HCV 1a H77 infected chimpanzee at 30 mg/kg, po BID for 14 days measured after 2 hrs of postdose; format: ADME, organism-based, Pan troglodytes; parameters: dose 30 mg/kg, route oral; conditions: in vivo
# In short: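 Chimpanzees were dosed orally at 30 mg/kg BID for 14 days. Plasma drug was measured by LC-MS. For the genotype 1a animal, the value is the mean of three samples taken 2 h after the a.m. dose on days 2, 3 and 4.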
# Hepatitis C virus [43] = test: Antiviral activity against HCV 1b strain N with NS5B polymerase C316Y mutation infected in chimpanzee measured on day 2; format: functional, organism-based, Hepacivirus hominis; conditions: genotype 1b strain N, 48 h
# [44] = Tmax in dog at 5 mg/kg, po; format: ADME, organism-based, Canis lupus familiaris; parameters: dose 5 mg/kg, route oral; conditions: in vivo; in short: as §1
smiles,measurement,setting,value
CC(C)CC[C@@]1(C)C(=O)C(C2=NS(=O)(=O)c3cc(NS(C)(=O)=O)ccc3N2)=C(O)c2ccccc21,fold change (FC),Hepatitis C virus [1],3.9
same,fold change (FC),Hepatitis C virus [2],2.3
same,Tmax,[3],4.2 h
same,Cmax,[4],8590 ng/mL
same,EC50,Hepatitis C virus [5],1800 nM
same,EC50,Hepatitis C virus [6],1200 nM
same,Cmax,[7],1940 ng/mL
same,EC50,Hepatitis C virus [8],11 nM
same,EC50,Hepatitis C virus [9],143 nM
same,fold change (FC),Hepatitis C virus [10],28
same,bioavailability,[11],15.2%
same,fold change (FC),Hepatitis C virus [12],2000
same,AUC,[13],10500 ng·h/mL
same,IC50,Hepatitis C virus [14],0.33 nM
same,Cmax,[15],310 ng/mL
same,bioavailability,[16],89.3%
same,EC50,Hepatitis C virus [17],350 nM
same,log10cfu,Hepatitis C virus [18],1.4 /ml
same,AUC,[19],3300 ng·h/mL
same,EC50,Hepatitis C virus [20],4.5 nM
same,log10cfu,Hepatitis C virus [21],2.5 /ml
same,EC50,Hepatitis C virus [22],3 nM
same,bioavailability,[23],62.7%
same,fold change (FC),Hepatitis C virus [24],389
same,fold change (FC),Hepatitis C virus [25],2.2
same,EC50,Hepatitis C virus [26],8.2 nM
same,Cmax,[27],520 ng/mL
same,fold change (FC),Hepatitis C virus [28],1330
same,half-life,[29],1.9 h
same,EC50,Hepatitis C virus [30],42 nM
same,half-life,[31],10.7 h
same,half-life,[32],7.6 h
same,EC50,Hepatitis C virus [33],7.7 nM
same,Tmax,[34],2.7 h
same,EC50,Hepatitis C virus [35],13.8 nM
same,fold change (FC),Hepatitis C virus [36],13
same,EC50,Hepatitis C virus [37],0.9 nM
same,fold change (FC),Hepatitis C virus [38],1.3
same,IC50,[39],1.25 nM
same,fold change (FC),Hepatitis C virus [40],15
same,AUC,[41],1500 ng·h/mL
same,Cmax,[42],5490 ng/mL
same,EC50,Hepatitis C virus [43],25 nM
same,Tmax,[44],0.4 h
COc1ccc2c(O[C@@H]3C[C@H]4C(=O)N[C@]5(C(=O)O)C[C@H]5/C=C\CCCCC[C@H](NC(=O)OC5CCCC5)C(=O)N4C3)cc(-c3csc(NC(C)C)n3)nc2c1 [CILUPREVIR],fold change (FC),Hepatitis C virus [1],0.9
same,fold change (FC),Hepatitis C virus [2],1.1
same,EC50,Hepatitis C virus [5],1.1 nM
same,EC50,Hepatitis C virus [6],1.3 nM
same,fold change (FC),Hepatitis C virus [10],1
same,fold change (FC),Hepatitis C virus [12],0.8
same,EC50,Hepatitis C virus [17],1.3 nM
same,EC50,Hepatitis C virus [20],3.1 nM
same,fold change (FC),Hepatitis C virus [24],1
same,fold change (FC),Hepatitis C virus [25],0.9
same,EC50,Hepatitis C virus [26],3.3 nM
same,fold change (FC),Hepatitis C virus [28],1.1
same,EC50,Hepatitis C virus [33],2.7 nM
same,EC50,Hepatitis C virus [35],2.8 nM
same,EC50,Hepatitis C virus [37],1.4 nM
same,fold change (FC),Hepatitis C virus [38],1
same,EC50,Hepatitis C virus [43],1.3 nM
